Shown are actives, neighbours in structure and some others; about 2.3% of the full set was active somewhere.
TRPC6 inhibitor: inhibitors of mouse TRPC6 channel. B-score at 10 µM. HEK293-TRPC6, membrane potential dye, ACh-evoked depolarization; hits give low values. actives 1.1% (n = 310,000). Q61143;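 active means B-score under library mean minus 3 SD, initial fluorescence not abnormally high, positive integrated signal ratio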;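 further: B-score derived from integrated fluorescence ratio over the kinetic read; more negative B-score means stronger inhibition of depolarization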
TRPC4 PAM: allosterically enhances the mouse TRPC4 cation channel | Q9QUQ5 | HEK293 TRPC4beta/mu-opioid, DAMGO EC20, Fluo-4 Ca2+ flux; hits give high values | B-score at 10 µM | actives 0.42% (n = 310,000) | AID 2227;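 active means B-score of calcium response area above 5 SD of library B-scores, with initial fluorescence ratio within 5 SD of library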;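 further: B-score of integrated fluorescence ratio over time as area under calcium response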
TRPC4 block: inhibitors of mouse TRPC4 channel | B-score at 10 µM | HEK293 TRPC4beta/mu-opioid, DAMGO-evoked Fluo4 calcium flux; hits give low values | actives 0.39% (n = 300,000);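 active means B-score over 3 SD under the library average, no early fluorescence shift, positive overall ratio signal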
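material = TRPC4beta/mu-opioid receptor HEK293 cell line | probe or stimulus = sequential submaximal and maximal DAMGO stimulation | compound dosing = one concentration per compound | measured by = Fluo4 Ca2+ flux fluorescence | evaluation = integrated fluorescence ratio relative to baseline, converted to per-well B score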
TRPC4 act: activators of mouse TRPC4 channel | B-score at 10 µM | actives 0.49% (n = 310,000) | HEK293 TRPC4beta/mu-opioid, Fluo4 calcium fluorescence; hits give high values | AID 2237;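 active means B-score above 5 SD of library B-scores, and initial fluorescence ratio not above library mean plus 5 SD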;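 further: positive B-score marks a calcium rise read as TRPC4 activation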
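Assay system: HEK293 stable line with TRPC4beta plus mu-opioid receptor. Times: dye 45 min RT, read 110 s. Measured by: kinetic Fluo4 calcium fluorescence. Measure: B score of integrated ratio. Controls: assay buffer as low control, maximal DAMGO as high control.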
TRPC6 act: activators of mouse TRPC6 channel | Q61143 | HEK293-TRPC6 membrane potential dye fluorescence; hits give high values | B-score at 10 µM | actives 0.13% (n = 310,000);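 active means B-score of the integrated fluorescence ratio above library mean plus 3 SD, and starting fluorescence ratio within library mean plus 5 SD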;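 further: higher score means more depolarization so channel activation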
* marks the source's active call; other numbers are inactive results; i = inactive.

SMILES	TRPC6 inhibitor	TRPC4 PAM	TRPC4 block	TRPC4 act	TRPC6 act
CC(C)[C@H](NS(=O)(=O)c1ccccc1)C(=O)OCC(=O)N1N=C(c2ccc(Cl)cc2)CC1c1ccco1 (stereo partly drawn)	i	i	i	i	i
COC(=O)c1sccc1NC(=S)N1CCN(c2cc(C)ccc2C)CC1	i	i	i	i	i
Cc1onc(-c2ccccc2)c1C(=O)NCc1ccc2c(c1)OCO2	i	i	i	i	i
O=C(Nc1nc(N2C(=O)c3ccccc3C2=O)n(-c2ccccc2)n1)c1ccc(Cl)cc1	i	i	-6*	47*	i
O=C(c1sc2ccccc2c1Cl)N(Cc1ccccc1)C1CCS(=O)(=O)C1 (stereo not drawn)	i	i	i	107*	i
O=C(N/N=C\c1ccc[nH]1)C1COc2ccccc2O1 (stereo not drawn)	i	i	i	51*	i
O=C(CCC(=O)c1cccs1)NCc1cccc(C(F)(F)F)c1	i	i	i	i	i
COc1ccc(S(=O)(=O)N2CCC(C(=O)NCCCn3ccnc3)CC2)cc1C	i	i	i	i	i
O=C(Nc1ccccc1F)Nc1cccnc1Cl	i	i	i	i	i
Cc1nnc(Cl)c2nn(-c3ccccc3)c(C)c12	i	i	i	i	i
CCN1CCN(c2ccc(S(=O)(=O)N3CCCCC3)cc2NC(=O)COc2ccc(Cl)cc2)CC1	i	i	i	i	i
COc1cc(C)c(CN2CCC(n3nccc3NC(=O)C3CC3)CC2)cc1C	i	i	i	i	i
CCNc1nc(NC(C)(C)C)nc(N2CCCC2)n1	i	i	-8*	i	i
CC(C)CC(c1nnnn1Cc1ccc2c(c1)OCO2)N1CCC(C(N)=O)CC1 (stereo not drawn)	i	i	i	i	i
CCC(=O)Nc1nc(NCc2ccccc2OC)n(-c2ccccc2)n1	i	i	i	i	i
Cc1ccc(C)n1-c1nnc(N2CCC(C(=O)NCCCN3CC(C)CC(C)C3)CC2)s1 (stereo not drawn)	i	i	i	88*	i
CS(=O)(=O)NCCNc1ncc(C(F)(F)F)cc1Cl	i	i	i	i	i
c1ccc(-c2nc3ccccn3c2NCc2ccc3c(c2)OCO3)cc1	i	i	i	i	i
CCOC(=O)CC(NC(=O)c1cc2cc(Cl)cc(Cl)c2oc1=O)c1cccc([N+](=O)[O-])c1 (stereo not drawn)	i	21*	i	i	i
O=c1[nH][nH]c(-c2ccccc2)c1C=Nc1ccc(F)cc1F	i	79*	i	i	i
NC(=O)CC(NC(=O)Cc1ccc(Br)cc1)c1ccc(N2CCC(N3CCCC3)CC2)c([N+](=O)[O-])c1 (stereo not drawn)	i	i	i	i	i
CN1CCN(c2ccc(NC(=O)c3ccc(Br)o3)cc2)CC1	i	i	-7*	i	i
CNC[C@@H](Cc1ccccc1)NC[C@@H](CC1CCCCC1)NCCCc1ccccc1	i	i	i	77*	i
CCN(CC(=O)Nc1ccc(NC(C)=O)cc1)C(=O)/C=C/c1c(C)nn(-c2ccc(F)cc2)c1C	i	i	i	i	i
COc1ccc(CNCc2cc(C)c(OC)cc2C)c(OC)c1	i	i	-5*	i	i
SMILES	TRPC6 inhibitor	TRPC4 PAM	TRPC4 block	TRPC4 act	TRPC6 act
CC(=O)NC(CC(=O)N1CCN(C(C)=O)CC1)c1ccccc1 (stereo not drawn)	i	i	i	i	i
CCOc1ccc(-n2c(C)c(C(C)=O)c3cc(O)ccc32)cc1	i	11*	i	i	i
CC1CN(c2nc3c(c(=O)n(Cc4ccc(Cl)c(Cl)c4)c(=O)n3C)n2C)CC(C)O1 (stereo not drawn)	i	14*	i	i	i
O=P(C(=NCCO)NO)(N1CCOCC1)N1CCOCC1	i	i	i	i	i
Cc1ccc(Cl)c(OCCN2CCCC(C)C2)c1 (stereo not drawn)	i	34*	i	i	i
CC1CCN(CCCCOc2ccccc2-c2ccccc2)CC1	i	i	i	i	i
COc1ccc(-c2cc(N3C(=O)Nc4ccccc4N3O)n[nH]2)c(OC)c1	i	i	i	i	i
COC(=O)N/N=C/c1sc(N2CCCCC2)nc1-c1cccs1	i	i	i	i	i
CCn1c(CN2CCN(C(c3ccccc3)c3ccccc3)CC2)nc2c1c(=O)n(C)c(=O)n2C	i	17*	i	i	i
OCCC1CN(Cc2cccn2-c2cccnc2)CCN1Cc1ccccc1 (stereo not drawn)	i	i	i	i	i
Cc1ccc(C(=O)OCCN2CCN(c3ncc(C(F)(F)F)cc3Cl)CC2)cc1	i	16*	i	i	i
CC(=O)Nc1ccc2nc(NS(=O)(=O)c3ccc(C)cc3)sc2c1	i	i	i	i	i
O=C(Cc1cccs1)NNC(=S)NC(=O)c1ccccc1	i	i	i	52*	i
O=C(Cn1cc(S(=O)(=O)Cc2ccc([N+](=O)[O-])cc2)c2ccccc21)N1CCOCC1	i	i	i	i	i
OC(CN1CCN(Cc2ccc3c(c2)OCO3)CC1)c1c[nH]c2ccccc12 (stereo not drawn)	i	i	i	i	i
CC(C)Cn1c(CN2CCN(C)C(CCO)C2)nc2ccccc21 (stereo not drawn)	i	19*	i	i	i
COc1cccc(-c2nn(C)c3sc(C(=O)NCc4ccco4)cc23)c1	i	i	i	i	i
CCN(CC)CCOc1ccc(Br)cc1	i	11*	i	i	i
CN(Cc1cccc(F)c1)CC(O)COCc1ccccc1Cl (stereo not drawn)	i	i	-6*	i	i
Cc1ccc(OCCCc2c(C)n[nH]c2C)cc1	i	i	i	i	i
Cc1ccc(NC(=O)C(C)N2C(=O)c3ccccc3C2=O)c(C)c1 (stereo not drawn)	i	i	i	i	i
O=C(Nc1ccccc1)C1=C[C@H](c2csc3ccccc23)C[C@H](OCc2ccc(CO)cc2)O1	i	14*	i	i	i
O=C(NC(=S)NNC(=O)c1ccco1)c1ccc(Br)cc1	i	i	-8*	121*	i
c1ccc(-c2nnc(C3CC(c4ccncc4)=NO3)o2)cc1 (stereo not drawn)	i	i	i	i	i
O=C1OCCN/C1=C\C(=O)c1ccccc1	i	14*	i	i	i
COCCNC(=O)/C(C#N)=C/c1ccccc1Br	i	13*	i	i	i
